Experimental data from ChEMBL document CHEMBL4138147, “Discovery of a fluorescent probe with HDAC6 selective inhibition” (Eur J Med Chem, 2017).
The source made the active and inactive calls. The calls are words filed in the database; no cut-off is given here.

Assays:
[1] = biological target: T1, Protein deacetylase HDAC6 (Homo sapiens, UniProt Q9UBN7); test: Inhibition of human recombinant full-length HDAC6 expressed in baculovirus infected Sf9 cells using Boc-Lys(acetyl)-AMC as substrate after 30 mins by fluorescence assay
T1 sequence (Q9UBN7 whole entry): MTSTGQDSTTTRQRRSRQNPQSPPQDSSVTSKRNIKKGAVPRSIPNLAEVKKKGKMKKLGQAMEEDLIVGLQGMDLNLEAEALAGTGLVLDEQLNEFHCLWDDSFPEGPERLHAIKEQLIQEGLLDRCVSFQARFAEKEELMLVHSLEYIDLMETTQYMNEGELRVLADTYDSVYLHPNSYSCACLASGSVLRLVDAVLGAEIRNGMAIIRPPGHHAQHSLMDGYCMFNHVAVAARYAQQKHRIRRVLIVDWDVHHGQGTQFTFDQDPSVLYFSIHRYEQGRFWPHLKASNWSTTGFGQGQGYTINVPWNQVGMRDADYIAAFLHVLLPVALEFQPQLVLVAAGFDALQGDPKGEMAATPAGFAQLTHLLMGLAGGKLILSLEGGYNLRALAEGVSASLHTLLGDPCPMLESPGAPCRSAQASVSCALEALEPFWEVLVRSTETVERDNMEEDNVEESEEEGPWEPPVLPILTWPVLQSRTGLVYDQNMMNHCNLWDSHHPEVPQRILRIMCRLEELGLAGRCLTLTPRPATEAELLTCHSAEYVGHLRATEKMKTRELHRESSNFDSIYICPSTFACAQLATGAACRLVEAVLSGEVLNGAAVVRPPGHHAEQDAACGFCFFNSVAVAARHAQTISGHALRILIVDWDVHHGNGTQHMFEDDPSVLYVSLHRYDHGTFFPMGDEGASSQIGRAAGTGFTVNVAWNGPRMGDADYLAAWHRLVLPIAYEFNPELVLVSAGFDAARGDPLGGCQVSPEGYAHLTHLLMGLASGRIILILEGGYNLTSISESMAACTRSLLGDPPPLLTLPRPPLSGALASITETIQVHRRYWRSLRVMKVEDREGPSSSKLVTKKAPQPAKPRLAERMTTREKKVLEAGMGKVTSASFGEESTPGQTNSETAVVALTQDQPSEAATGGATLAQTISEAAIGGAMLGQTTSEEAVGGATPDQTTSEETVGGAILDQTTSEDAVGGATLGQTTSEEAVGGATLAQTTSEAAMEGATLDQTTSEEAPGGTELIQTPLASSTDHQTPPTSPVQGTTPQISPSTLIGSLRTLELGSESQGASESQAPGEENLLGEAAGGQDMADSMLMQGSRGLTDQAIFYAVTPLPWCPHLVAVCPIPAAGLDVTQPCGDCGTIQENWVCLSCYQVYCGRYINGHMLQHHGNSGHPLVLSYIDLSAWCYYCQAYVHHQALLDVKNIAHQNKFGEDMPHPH

Histone deacetylase 3 = Histone deacetylase 3 (Homo sapiens, UniProt O15379); test: Inhibition of human recombinant full-length C-terminal GST-tagged HDAC3 expressed in baculovirus infected Sf9 cells using Boc-Lys(acetyl)-AMC as substrate after 30 mins by fluorescence assay
Histone deacetylase 3, sequence (O15379 whole entry): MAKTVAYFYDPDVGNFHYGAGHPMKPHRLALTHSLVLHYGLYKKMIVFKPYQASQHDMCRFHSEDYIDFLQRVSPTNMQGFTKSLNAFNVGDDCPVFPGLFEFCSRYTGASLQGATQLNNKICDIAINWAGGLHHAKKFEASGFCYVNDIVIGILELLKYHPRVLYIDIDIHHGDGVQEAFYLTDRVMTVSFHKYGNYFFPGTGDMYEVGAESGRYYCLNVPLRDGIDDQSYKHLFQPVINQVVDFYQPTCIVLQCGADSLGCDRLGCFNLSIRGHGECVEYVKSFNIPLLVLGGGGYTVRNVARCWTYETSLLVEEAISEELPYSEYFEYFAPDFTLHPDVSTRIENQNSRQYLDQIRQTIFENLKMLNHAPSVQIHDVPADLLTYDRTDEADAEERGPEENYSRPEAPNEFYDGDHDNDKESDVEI

[2] = biological target: T2, Protein deacetylase HDAC6 (Homo sapiens) (UniProt Q9UBN7); test: (§1) Binding affinity to HDAC6 in aggresomes of human A549 cells assessed as formation of aggresome-like structures at 2 uM added after 24 hrs pre-treatment with MG132 followed by compound addition measured after 2 hrs by fluorescence staining-based confocal microscopic analysis
T2 sequence (whole entry): T1 sequence (Q9UBN7 whole entry)
In short: (§2)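 A549 cells (DMEM, 10% FBS, 37 °C, 5% CO2) given DMSO or 5 μM MG132 for 24 h, fixed in 4% formaldehyde/PBS 20 min, then stained with 2 μM compound in PBS for 2 h. For antibody co-staining, cells were permeabilized with 0.1% Triton X-100, BSA-blocked, and probed overnight at 4 °C with anti-HDAC6 or anti-ubiquitin antibody plus Alexa 647 secondary before the compound. Confocal imaging: compound ex 405/em 500–600 nm; antibody ex 633/em 650–750 nm.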

Histone deacetylase 2 = Histone deacetylase 2 (Homo sapiens, UniProt Q92769); test: Inhibition of human recombinant full-length C-terminal GST-tagged HDAC2 expressed in baculovirus infected Sf9 cells using Boc-Lys(acetyl)-AMC as substrate after 30 mins by fluorescence assay; format: cell-based
Histone deacetylase 2, sequence (Q92769 whole entry): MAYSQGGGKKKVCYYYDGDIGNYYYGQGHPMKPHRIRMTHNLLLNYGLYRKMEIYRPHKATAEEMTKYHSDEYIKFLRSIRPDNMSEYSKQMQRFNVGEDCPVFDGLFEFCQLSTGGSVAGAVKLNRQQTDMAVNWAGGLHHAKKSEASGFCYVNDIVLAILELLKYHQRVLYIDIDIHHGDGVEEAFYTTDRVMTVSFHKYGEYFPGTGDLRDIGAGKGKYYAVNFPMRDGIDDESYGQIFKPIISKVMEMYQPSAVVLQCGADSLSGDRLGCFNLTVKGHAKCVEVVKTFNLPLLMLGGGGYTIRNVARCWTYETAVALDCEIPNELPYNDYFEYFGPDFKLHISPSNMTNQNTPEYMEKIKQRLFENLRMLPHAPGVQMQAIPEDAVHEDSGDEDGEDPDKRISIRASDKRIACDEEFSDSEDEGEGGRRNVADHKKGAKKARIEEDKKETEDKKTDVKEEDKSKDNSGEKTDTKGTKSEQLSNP

[3] = biological target: Histone deacetylase 1/2/3 (Homo sapiens) (UniProt Q13547+O15379+Q92769); details: A549, at 500 nM
Histone deacetylase 1 = Histone deacetylase 1 (Homo sapiens, UniProt Q13547); test: Inhibition of human recombinant full-length HDAC1 (1 to 482 residues) expressed in baculovirus using Boc-Lys(acetyl)-AMC as substrate after 30 mins by fluorescence assay
Histone deacetylase 1, sequence (Q13547 whole entry, the tested form may be a part): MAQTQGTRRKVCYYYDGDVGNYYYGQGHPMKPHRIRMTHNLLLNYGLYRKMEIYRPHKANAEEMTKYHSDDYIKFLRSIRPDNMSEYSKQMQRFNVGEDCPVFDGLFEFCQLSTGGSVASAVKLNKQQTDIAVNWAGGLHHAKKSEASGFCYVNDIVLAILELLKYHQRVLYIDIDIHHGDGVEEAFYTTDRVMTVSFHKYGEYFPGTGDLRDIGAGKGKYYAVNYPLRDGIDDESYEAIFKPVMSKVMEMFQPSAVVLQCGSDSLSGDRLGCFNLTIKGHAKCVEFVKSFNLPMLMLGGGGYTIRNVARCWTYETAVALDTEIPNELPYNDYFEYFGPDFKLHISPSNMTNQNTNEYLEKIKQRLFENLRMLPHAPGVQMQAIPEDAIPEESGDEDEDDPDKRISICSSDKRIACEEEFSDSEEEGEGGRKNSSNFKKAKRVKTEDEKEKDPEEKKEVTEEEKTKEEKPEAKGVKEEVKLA

Histone deacetylase 11 = biological target: T3, Histone deacetylase 11 (Homo sapiens, UniProt Q96DB2); test: Inhibition of HDAC11 (unknown origin) using Boc-Lys(acetyl)-AMC as substrate after 30 mins by fluorescence assay
T3 sequence (Q96DB2 whole entry): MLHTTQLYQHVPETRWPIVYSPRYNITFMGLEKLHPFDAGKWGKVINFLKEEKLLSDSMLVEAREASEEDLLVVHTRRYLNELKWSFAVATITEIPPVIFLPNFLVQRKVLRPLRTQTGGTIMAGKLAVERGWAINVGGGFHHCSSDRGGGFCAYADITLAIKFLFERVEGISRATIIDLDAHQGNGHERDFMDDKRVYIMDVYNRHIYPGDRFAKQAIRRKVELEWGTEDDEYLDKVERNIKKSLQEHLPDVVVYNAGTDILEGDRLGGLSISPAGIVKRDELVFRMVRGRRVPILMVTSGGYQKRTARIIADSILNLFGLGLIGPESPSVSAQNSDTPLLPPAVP
In short: (§3)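 The HDAC isoform was incubated with substrate and compound (from a 10% DMSO dilution, 5 μL into a 50 μL reaction) at 37 °C for 30 min. The reaction was stopped with developer containing trypsin and TSA.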

[4] = Drug uptake in cytoplasm of human A549 cells assessed as diffused staining in cytoplasm at 2 uM added after 24 hrs pre-treatment with DMSO followed by compound addition measured after 2 hrs by fluorescence staining-based confocal microscopic analysis; format: ADME, subcellular; details: a549, 24 h; in short: as §2
Histone deacetylase 5 = Histone deacetylase 5 (Homo sapiens, UniProt Q9UQL6); test: Inhibition of HDAC5 (unknown origin) using Boc-Lys(acetyl)-AMC as substrate after 30 mins by fluorescence assay; in short: as §3
Histone deacetylase 5, sequence (Q9UQL6 whole entry): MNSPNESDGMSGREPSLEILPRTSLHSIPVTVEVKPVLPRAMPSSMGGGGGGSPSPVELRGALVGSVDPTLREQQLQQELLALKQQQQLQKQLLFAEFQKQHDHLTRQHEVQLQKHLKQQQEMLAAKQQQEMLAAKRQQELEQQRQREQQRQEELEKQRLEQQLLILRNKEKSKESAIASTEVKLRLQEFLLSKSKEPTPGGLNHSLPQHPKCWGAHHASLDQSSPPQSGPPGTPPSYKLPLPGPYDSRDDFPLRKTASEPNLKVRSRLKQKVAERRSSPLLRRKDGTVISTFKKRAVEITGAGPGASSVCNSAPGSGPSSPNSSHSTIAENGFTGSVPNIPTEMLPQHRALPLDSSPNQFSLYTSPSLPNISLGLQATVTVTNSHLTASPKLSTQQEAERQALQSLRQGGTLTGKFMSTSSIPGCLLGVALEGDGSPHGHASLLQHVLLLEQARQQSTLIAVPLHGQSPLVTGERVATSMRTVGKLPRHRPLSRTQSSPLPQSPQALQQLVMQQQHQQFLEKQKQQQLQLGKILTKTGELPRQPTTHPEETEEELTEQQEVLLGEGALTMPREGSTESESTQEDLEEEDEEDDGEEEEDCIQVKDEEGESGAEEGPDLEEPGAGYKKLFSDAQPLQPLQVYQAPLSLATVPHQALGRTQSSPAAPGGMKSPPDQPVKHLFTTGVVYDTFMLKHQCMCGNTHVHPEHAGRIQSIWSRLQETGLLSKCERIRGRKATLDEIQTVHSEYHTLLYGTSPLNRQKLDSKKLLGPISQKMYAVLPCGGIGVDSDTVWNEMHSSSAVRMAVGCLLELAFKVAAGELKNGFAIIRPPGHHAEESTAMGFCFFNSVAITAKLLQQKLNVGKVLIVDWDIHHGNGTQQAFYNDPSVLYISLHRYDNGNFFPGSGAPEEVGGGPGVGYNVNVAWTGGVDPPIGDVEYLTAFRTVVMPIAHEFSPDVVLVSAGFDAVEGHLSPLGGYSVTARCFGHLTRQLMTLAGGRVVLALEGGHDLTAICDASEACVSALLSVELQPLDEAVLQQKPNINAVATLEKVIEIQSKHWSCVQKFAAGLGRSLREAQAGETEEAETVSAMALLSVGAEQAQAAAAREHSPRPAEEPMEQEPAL

Histone deacetylase 8 = biological target: T4, Histone deacetylase 8 (Homo sapiens, UniProt Q9BY41); test: Inhibition of HDAC8 (unknown origin) using Boc-Lys(acetyl)-AMC as substrate after 30 mins by fluorescence assay; in short: as §3
T4 sequence (Q9BY41 whole entry): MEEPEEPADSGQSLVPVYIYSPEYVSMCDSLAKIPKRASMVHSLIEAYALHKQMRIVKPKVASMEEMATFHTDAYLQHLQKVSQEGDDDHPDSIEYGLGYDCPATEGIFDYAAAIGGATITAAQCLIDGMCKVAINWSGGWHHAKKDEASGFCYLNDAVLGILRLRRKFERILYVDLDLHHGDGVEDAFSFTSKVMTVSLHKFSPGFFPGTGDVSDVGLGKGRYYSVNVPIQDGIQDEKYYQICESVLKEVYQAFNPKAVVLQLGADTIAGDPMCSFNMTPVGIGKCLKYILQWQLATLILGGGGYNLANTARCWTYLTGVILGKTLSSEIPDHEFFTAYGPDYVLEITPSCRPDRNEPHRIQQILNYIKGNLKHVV

[5] = Drug uptake in human A549 cells assessed as intracellular distribution at 2 uM added after 24 hrs pre-treatment with MG132 followed by compound addition measured after 2 hrs by fluorescence staining-based confocal microscopic analysis; format: ADME, cell-based; details: a549, 24 h; in short: as §2
[6] = biological target: T2, Protein deacetylase HDAC6 (Homo sapiens); test: Binding affinity to HDAC6 in aggresomes of human A549 cells assessed as relocation of compound to single bright juxtanuclear structure at 2 uM added after 24 hrs pre-treatment with MG132 followed by compound addition measured after 2 hrs by fluorescence staining-based confocal microscopic analysis; in short: as §2
[7] = biological target: T5, Polyamine deacetylase HDAC10 (Homo sapiens, UniProt Q969S8); test: Inhibition of HDAC10 (unknown origin) using Boc-Lys(acetyl)-AMC as substrate after 30 mins by fluorescence assay; in short: as §3
T5 sequence (Q969S8 whole entry): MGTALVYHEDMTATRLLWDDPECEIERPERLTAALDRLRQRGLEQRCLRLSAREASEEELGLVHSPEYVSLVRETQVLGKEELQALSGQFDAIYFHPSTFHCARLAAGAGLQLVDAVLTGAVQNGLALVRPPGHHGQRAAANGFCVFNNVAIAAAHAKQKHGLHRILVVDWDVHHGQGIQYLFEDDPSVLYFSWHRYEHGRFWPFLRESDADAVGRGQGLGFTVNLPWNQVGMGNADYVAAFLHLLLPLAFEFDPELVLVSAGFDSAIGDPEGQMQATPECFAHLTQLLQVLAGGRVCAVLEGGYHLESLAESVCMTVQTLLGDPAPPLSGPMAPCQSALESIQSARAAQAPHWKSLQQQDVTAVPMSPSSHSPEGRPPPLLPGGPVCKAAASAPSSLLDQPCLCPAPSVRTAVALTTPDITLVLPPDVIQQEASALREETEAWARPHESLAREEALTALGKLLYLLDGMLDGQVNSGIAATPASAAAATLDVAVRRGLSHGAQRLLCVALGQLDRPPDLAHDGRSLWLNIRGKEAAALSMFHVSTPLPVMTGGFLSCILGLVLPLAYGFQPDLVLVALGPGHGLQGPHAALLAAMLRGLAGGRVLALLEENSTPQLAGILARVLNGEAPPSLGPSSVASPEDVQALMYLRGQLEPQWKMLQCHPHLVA

Histone deacetylase 4 = Histone deacetylase 4 (Homo sapiens, UniProt P56524); test: Inhibition of HDAC4 (unknown origin) using Boc-Lys(acetyl)-AMC as substrate after 30 mins by fluorescence assay; in short: as §3
Histone deacetylase 4, sequence (P56524 whole entry): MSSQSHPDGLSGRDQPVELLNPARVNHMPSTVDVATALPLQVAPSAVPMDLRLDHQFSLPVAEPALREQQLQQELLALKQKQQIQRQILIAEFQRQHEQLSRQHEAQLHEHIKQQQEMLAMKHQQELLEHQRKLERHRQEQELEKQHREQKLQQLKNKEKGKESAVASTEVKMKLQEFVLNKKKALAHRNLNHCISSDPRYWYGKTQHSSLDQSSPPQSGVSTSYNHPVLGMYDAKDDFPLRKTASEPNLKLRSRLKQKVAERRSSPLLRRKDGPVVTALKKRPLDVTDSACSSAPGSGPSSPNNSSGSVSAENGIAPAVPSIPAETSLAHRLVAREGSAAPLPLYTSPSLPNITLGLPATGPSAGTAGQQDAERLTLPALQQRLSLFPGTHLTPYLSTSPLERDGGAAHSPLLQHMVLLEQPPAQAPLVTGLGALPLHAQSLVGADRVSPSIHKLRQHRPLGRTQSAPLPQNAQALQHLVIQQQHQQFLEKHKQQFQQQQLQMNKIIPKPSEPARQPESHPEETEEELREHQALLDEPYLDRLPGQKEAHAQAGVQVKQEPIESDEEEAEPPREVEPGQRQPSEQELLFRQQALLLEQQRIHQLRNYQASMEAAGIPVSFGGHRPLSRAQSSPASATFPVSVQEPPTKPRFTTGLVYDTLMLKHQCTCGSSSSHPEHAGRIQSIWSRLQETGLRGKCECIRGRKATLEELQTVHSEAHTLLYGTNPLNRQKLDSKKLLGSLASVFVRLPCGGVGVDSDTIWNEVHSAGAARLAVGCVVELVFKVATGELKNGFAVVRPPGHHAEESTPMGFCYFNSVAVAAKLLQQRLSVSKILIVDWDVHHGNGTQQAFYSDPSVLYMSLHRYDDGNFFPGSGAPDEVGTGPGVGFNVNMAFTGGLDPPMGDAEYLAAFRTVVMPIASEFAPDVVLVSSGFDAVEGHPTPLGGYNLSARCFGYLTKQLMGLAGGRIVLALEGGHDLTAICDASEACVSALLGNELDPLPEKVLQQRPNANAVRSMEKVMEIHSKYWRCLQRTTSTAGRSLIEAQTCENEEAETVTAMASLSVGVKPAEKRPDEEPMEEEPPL

Histone deacetylase 7 = biological target: T6, Histone deacetylase 7 (Homo sapiens, UniProt Q8WUI4); test: Inhibition of HDAC7 (unknown origin) using Boc-Lys(acetyl)-AMC as substrate after 30 mins by fluorescence assay
T6 sequence (Q8WUI4 whole entry): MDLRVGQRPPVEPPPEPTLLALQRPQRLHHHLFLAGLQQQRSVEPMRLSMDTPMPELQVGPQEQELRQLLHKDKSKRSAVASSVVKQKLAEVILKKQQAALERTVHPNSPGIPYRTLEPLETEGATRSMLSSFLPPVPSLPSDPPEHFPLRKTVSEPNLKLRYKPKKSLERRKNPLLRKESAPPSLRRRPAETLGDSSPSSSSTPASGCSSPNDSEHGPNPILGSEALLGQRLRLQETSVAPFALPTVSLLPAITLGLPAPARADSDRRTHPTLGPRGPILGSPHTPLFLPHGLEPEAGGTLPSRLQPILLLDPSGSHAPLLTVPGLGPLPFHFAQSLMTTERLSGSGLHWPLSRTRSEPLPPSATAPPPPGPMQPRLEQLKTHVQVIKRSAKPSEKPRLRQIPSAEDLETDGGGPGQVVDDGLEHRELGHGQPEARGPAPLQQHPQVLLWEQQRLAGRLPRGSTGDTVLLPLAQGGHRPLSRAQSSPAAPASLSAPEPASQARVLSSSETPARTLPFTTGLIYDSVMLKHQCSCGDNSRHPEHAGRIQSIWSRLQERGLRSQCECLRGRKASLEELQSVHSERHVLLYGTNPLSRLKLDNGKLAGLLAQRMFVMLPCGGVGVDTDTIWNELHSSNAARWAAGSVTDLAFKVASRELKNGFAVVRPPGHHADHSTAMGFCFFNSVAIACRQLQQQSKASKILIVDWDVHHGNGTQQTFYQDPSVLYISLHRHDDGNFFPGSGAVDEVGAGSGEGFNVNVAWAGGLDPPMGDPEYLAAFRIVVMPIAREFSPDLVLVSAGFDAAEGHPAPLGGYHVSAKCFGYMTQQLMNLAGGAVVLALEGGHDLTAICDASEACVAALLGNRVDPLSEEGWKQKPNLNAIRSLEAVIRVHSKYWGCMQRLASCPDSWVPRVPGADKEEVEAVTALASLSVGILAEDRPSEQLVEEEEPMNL

[8] = biological target: T2, Protein deacetylase HDAC6 (Homo sapiens); test: as §1, with “induction of co-localization” for “formation”, “structures with polyubiquitin” for “structures”; in short: as §2
Histone deacetylase 9 = Histone deacetylase 9 (Homo sapiens, UniProt Q9UKV0); test: Inhibition of HDAC9 (unknown origin) using Boc-Lys(acetyl)-AMC as substrate after 30 mins by fluorescence assay; in short: as §3
Histone deacetylase 9, sequence (Q9UKV0 whole entry): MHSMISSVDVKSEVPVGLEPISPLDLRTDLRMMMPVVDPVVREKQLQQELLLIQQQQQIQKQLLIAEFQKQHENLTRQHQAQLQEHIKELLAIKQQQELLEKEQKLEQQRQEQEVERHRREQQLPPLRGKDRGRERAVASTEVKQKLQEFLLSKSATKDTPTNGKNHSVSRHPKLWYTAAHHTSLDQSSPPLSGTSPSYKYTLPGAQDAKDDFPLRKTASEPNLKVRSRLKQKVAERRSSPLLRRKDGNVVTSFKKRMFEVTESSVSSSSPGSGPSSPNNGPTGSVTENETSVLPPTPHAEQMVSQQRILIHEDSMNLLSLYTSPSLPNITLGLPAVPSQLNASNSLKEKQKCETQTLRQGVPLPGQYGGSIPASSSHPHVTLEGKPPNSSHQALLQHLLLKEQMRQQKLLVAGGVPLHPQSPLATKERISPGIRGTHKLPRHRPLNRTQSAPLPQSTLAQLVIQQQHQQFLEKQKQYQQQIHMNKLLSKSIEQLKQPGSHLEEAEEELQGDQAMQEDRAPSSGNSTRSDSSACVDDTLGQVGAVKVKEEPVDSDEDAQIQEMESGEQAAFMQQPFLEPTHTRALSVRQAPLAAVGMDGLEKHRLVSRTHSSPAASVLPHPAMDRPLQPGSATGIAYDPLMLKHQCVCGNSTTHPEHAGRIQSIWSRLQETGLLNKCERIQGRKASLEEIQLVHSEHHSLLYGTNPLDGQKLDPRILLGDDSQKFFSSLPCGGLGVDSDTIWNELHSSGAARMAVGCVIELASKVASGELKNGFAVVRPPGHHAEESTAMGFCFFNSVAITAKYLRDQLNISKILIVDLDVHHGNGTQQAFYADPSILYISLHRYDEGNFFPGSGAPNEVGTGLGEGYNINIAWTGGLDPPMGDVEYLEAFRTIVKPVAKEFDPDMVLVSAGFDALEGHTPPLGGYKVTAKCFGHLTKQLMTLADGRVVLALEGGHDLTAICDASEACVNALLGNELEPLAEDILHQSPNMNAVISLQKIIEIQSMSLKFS

Structure (SMILES): O=C(NO)c1ccc(CN2C(=O)c3cccc4c(N5CCOCC5)ccc(c34)C2=O)cc1
- IC50 [1]: 2.7 nM
- IC50 (Histone deacetylase 3): 11.1 nM
- Activity [2]: inactive
- IC50 (Histone deacetylase 2): 98.8 nM
- inhibition [3]: Active
- IC50 (Histone deacetylase 1): 36.2 nM

Structure (SMILES): O=C(CCCCCN1C(=O)c2cccc3c(N4CCOCC4)ccc(c23)C1=O)NO
- IC50 [1]: 0.65 nM
- IC50 (Histone deacetylase 3): 2.65 nM
- Activity [2]: inactive
- IC50 (Histone deacetylase 2): 25.6 nM
- IC50 (Histone deacetylase 1): 5.25 nM

Structure (SMILES): O=C(NO)c1ccc(CCN2C(=O)c3cccc4c(N5CCOCC5)ccc(c34)C2=O)cc1
- IC50 [1]: 139 nM
- IC50 (Histone deacetylase 11): > 10000 nM
- Drug uptake [4]: Active
- IC50 (Histone deacetylase 3): > 30000 nM
- IC50 (Histone deacetylase 5): > 100000 nM
- Activity [2]: Active
- IC50 (Histone deacetylase 8): 3050 nM
- IC50 (Histone deacetylase 2): > 100000 nM
- Drug uptake [5]: Active
- Activity [6]: Active
- IC50 [7]: 1870 nM
- inhibition [3]: inactive
- IC50 (Histone deacetylase 1): > 20000 nM
- IC50 (Histone deacetylase 4): > 100000 nM
- IC50 (Histone deacetylase 7): > 100000 nM
- Activity [8]: Active
- IC50 (Histone deacetylase 9): > 30000 nM
